Measurements of several laboratories.
Lines come from different studies, so protocols differ.
Sample: Caco-2

SMILES | setting | Papp B→A [×10⁻⁶ cm/s]
COc1ccc([C@@H]2CC(=O)c3c(O)cc(O)cc3O2)cc1O | 100 µg/mL, 2 h | 21.4
N#C[C@@]1(c2ccc3c(N)ncnn23)O[C@H](CO)[C@@H](O)[C@H]1O | 10 µM, 2 h | 25.4
O=c1c(-c2ccc(O)cc2)coc2cc(O)ccc12 | 100 µg/mL, 2 h | 4.98
Cc1cc(C)c(CNC(=O)c2cc(Cl)c3c(c2C)O[C@@](C)([C@H]2CC[C@H](N(C)C)CC2)O3)c(=O)[nH]1 | 30 µM | 19
C[C@@H]1O[C@@H](OC[C@H]2O[C@@H](Oc3c(-c4ccc(OCCO)c(OCCO)c4)oc4cc(OCCO)cc(O)c4c3=O)[C@H](O)[C@@H](O)[C@@H]2O)[C@H](O)[C@H](O)[C@H]1O | 100 µg/mL, 2 h | 2.67
N#Cc1ccc(C[C@H](Nc2nnc(-c3ccc(F)cc3)s2)C(=O)N2CCc3ccccc32)cc1 | 100 µM, 2 h | 314
COc1cc(NC(=O)Cn2cc(Cl)c3cc(F)c(-c4cnn(C)c4)cc32)cc(OC)c1OC | – | 1.51
O=C(CCc1ccc(O)cc1)c1c(O)cc(O)cc1O | 100 µg/mL, 2 h | 12.2
C[C@H]1O[C@@H](O[C@H]2[C@@H](O)C[C@H](O[C@H]3[C@@H](O)C[C@H](O[C@H]4CC[C@@]5(C)[C@H](CC[C@@H]6[C@@H]5C[C@@H](O)[C@]5(C)[C@@H](C7=CC(=O)OC7)CC[C@]65O)C4)O[C@@H]3C)O[C@@H]2C)C[C@H](O)[C@@H]1O | 5 µM, 2 h | 17.9
N#Cc1ccc(C[C@H](NC(=O)Nc2ccc(F)cc2)C(=O)N2CCc3ccccc32)cc1 | 100 µM, 2 h | 218
CC(C)NCC(O)COc1cccc2ccccc12 (stereo not shown) | 10 µM, 2 h | 20
N#Cc1ccc(C[C@H](Nc2ncc(-c3ccc(F)cc3)o2)C(=O)N2CCc3ccccc32)cc1 | 100 µM, 2 h | 200
C=CC(=O)NC1CCN(c2ncc3ncnc(Nc4ccc(Oc5ccc6c(c5)ncn6C)c(C)c4)c3n2)CC1 | – | ~9
